Activity calls are given as the source filed them. The rule behind the calls is not given here.
Key:
[1] = test system: Rattus norvegicus; assay: Antiinflammatory activity in Sprague-Dawley/Wistar rat assessed as decrease in carrageenan-induced hyperalgesia at 40 mg/kg, po administered 4 hrs after carrageenan-challenge measured after 120 mins (reference value: 31.4 +/- 3.7 g); format: functional
[2] = molecular target: Prostaglandin G/H synthase 1 (Homo sapiens, UniProt P23219); assay: Inhibition of COX1 in human whole blood assessed as reduction in TXB2 generation
How it was run: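 Clotting assay in whole blood from three healthy volunteers with no NSAID for 2 weeks. Compounds in DMSO were added at 0.1-300 µM final. Blood clotted in glass tubes at 37 °C for 1 h. Serum TXB2 was measured by RIA as a reflection of platelet COX-1 activity driven by endogenous thrombin.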

[3] = test system: Rattus norvegicus; assay: Antiinflammatory activity in Sprague-Dawley/Wistar rat assessed as decrease in carrageenan-induced paw edema at 20 mg/kg, po administered 3 hrs 30 mins after carrageenan-challenge measured after 60 mins (reference value: 2.48 +/- 0.06 mL); format: functional
[4] = test system: Rattus norvegicus; assay: Antiinflammatory activity in Sprague-Dawley/Wistar rat assessed as decrease in carrageenan-induced hyperalgesia at 20 mg/kg, po administered 4 hrs after carrageenan-challenge measured after 120 mins (reference value: 31.4 +/- 3.7 g); format: functional
[5] = test system: Rattus norvegicus; assay: Antiinflammatory activity in Sprague-Dawley/Wistar rat assessed as decrease in carrageenan-induced hyperalgesia at 20 mg/kg, po administered 4 hrs after carrageenan-challenge measured after 30 mins (reference value: 34.8 +/- 3.0 g); format: functional
[6] = test system: Rattus norvegicus; assay: Antiinflammatory activity in Sprague-Dawley/Wistar rat assessed as decrease in carrageenan-induced paw edema at 40 mg/kg, po administered 3 hrs 30 mins after carrageenan-challenge measured after 60 mins (reference value: 2.48 +/- 0.06 mL); format: functional
[7] = test system: Aorta; assay: Vasorelaxant activity in Wistar rat endothelium-removed thoracic aortic rings assessed as reduction of KCl-induced vasoconstriction at 0.001 uM to 10 uM treated after KCl-challenge relative to control; format: functional
How it was run: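 Thoracic aortic rings from male Wistar rats (250-350 g), endothelium removed by rubbing; removal confirmed as <10% relaxation to ACh 10 µM in KCl 30 mM-contracted rings. Rings contracted with KCl 30 mM; at plateau, 3-fold increasing compound concentrations (1 nM-10 µM) added. Isometric tension recorded. Emax given as % of KCl tone; pIC50 as -log molar concentration halving that tone. 6-10 experiments; also run with ODQ 1 µM.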

[8] = (§1) Inhibition of interleukin 1 beta-induced glycosaminoglycan release in bovine articular cartilage of metacarpophalangeal joints of feet treated 48 hrs after interleukin 1beta-challenge by DMB colorimetric assay; format: functional, Bos taurus
How it was run: (§2)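 Bovine metacarpophalangeal cartilage slices (about 100 mg per well) were cultured in serum-free DMEM at 37 °C, 5% CO2, with medium changed on days 1 and 2. On day 3 the slices were challenged with IL-1β 30 ng/mL plus compound for 48 h. GAG release was measured by the DMB (Farndale) assay and expressed as % of IL-1β alone, n = 3. EC50 is given with 95% CI.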

[9] = species on record: Bos taurus; assay: as §1; format: functional; how it was run: as §2
[10] = test system: Rattus norvegicus; assay: Antiinflammatory activity in Sprague-Dawley/Wistar osteoarthritis model rat assessed as decrease in monoiodoacetate-induced hyperalgesia at 20 mg/kg, po bid for 14 days administered from day of monoiodoacetate-challenge followed by additional compound treatment after 30 mins […] by paw pressure test (reference value: 30.4 +/- 3.1 g); format: functional
[11] = test system: Mus musculus; assay: Antinociceptive activity in po dosed Swiss albino mouse assessed as reduction in number of acetic acid-induced writhing counted 5 mins after acetic acid challenge counted for 10 mins; format: functional; settings: read-out: MED
How it was run: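 Male Swiss albino mice (23-25 g) dosed orally, then given 0.6% acetic acid (10 mL/kg) ip. Stretching movements counted for 10 min, starting 5 min after the acetic acid. Control group received CMC. At least 7 mice/group; mean ± SEM, ANOVA with Fisher's PLSD.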

[12] = test system: Rattus norvegicus; assay: Antiinflammatory activity in Sprague-Dawley/Wistar osteoarthritis model rat assessed as decrease in monoiodoacetate-induced hyperalgesia at 20 mg/kg, po bid for 14 days administered from day of monoiodoacetate-challenge […] post by paw pressure test (reference value: 32.6 +/- 2.9 g); format: functional
[13] = test system: Rattus norvegicus; assay: Antiinflammatory activity in Sprague-Dawley/Wistar rat assessed as decrease in carrageenan-induced hyperalgesia at 40 mg/kg, po administered 4 hrs after carrageenan-challenge measured after 60 mins (reference value: 33.9 +/- 3.7 g); format: functional
[14] = test system: Rattus norvegicus; assay: Antiinflammatory activity in Sprague-Dawley/Wistar rat assessed as decrease in carrageenan-induced hyperalgesia at 20 mg/kg, po administered 4 hrs after carrageenan-challenge measured after 60 mins (reference value: 33.9 +/- 3.7 g); format: functional
[15] = molecular target: T1, Prostaglandin G/H synthase 2 (Homo sapiens) (UniProt P35354); assay: Inhibition of COX2 in human whole blood assessed as reduction in LPS-induced PGE2 generation pre-treated prior to LPS-challenge
T1 sequence (whole entry): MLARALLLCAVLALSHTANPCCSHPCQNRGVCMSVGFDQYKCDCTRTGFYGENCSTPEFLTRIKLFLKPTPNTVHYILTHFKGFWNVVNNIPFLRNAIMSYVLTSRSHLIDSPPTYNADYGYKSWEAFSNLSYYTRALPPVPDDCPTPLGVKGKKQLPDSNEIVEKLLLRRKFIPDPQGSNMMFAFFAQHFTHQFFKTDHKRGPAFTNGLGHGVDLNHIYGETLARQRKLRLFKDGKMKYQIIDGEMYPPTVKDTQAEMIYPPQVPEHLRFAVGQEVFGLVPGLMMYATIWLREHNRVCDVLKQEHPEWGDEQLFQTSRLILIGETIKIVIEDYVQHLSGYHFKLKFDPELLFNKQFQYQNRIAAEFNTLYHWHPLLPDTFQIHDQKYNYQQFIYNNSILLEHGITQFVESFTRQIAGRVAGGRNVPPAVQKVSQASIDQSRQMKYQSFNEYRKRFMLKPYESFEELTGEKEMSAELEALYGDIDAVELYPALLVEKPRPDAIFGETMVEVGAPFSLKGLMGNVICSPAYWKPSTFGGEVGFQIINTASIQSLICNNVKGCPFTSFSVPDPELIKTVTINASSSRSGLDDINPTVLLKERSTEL
How it was run: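 Heparinized whole blood came from three healthy volunteers pretreated with aspirin 300 mg 48 h before sampling to suppress platelet COX-1. Compounds in DMSO were added at 0.1-300 µM final. Blood was incubated with LPS 10 µg/mL for 24 h at 37 °C. Plasma PGE2 was measured by RIA.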

[16] = test system: Rattus norvegicus; assay: Antiinflammatory activity in Sprague-Dawley/Wistar rat assessed as decrease in carrageenan-induced hyperalgesia at 40 mg/kg, po administered 4 hrs after carrageenan-challenge measured after 30 mins (reference value: 34.8 +/- 3.0 g); format: functional
[17] = molecular target: T2, Prostaglandin G/H synthase 1 (Mus musculus, UniProt P22437); assay: Inhibition of arachidonic acid-induced COX1 activity in mouse J774 cells assessed as decrease in PGE2 levels incubated for 15 mins prior to arachidonic acid-challenge measured after 30 mins by RIA; format: cell-based
T2 sequence (P22437 whole entry): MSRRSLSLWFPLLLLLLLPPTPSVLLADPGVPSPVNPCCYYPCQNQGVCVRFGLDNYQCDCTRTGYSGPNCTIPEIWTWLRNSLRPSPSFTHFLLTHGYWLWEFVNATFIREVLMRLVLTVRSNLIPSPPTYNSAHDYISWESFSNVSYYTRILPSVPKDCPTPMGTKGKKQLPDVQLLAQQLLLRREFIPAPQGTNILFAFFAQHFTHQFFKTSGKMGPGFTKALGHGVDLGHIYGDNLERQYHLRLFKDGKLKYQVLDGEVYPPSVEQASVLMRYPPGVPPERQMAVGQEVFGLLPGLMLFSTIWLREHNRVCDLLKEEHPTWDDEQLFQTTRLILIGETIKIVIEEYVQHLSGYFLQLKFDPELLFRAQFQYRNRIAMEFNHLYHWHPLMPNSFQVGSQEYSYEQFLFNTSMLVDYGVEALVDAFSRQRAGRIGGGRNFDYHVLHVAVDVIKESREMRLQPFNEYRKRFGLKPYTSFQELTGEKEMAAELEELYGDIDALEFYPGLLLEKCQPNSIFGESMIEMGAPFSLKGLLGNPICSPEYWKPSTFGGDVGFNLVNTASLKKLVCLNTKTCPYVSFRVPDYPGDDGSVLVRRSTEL
How it was run: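 Cells were in DMEM with 10% FBS and adhered for 2 h at 37 °C. They were pretreated with compound (10 µM; 0.1-1 µM where inhibition exceeded 50%) for 15 min, then given 15 µM arachidonic acid for 30 min at 37 °C. Supernatant PGE2 was measured by RIA. Triplicate wells were used and the mean of three experiments reported. IC50 came from a variable-slope sigmoidal fit.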

[18] = test system: Rattus norvegicus; assay: Antiinflammatory activity in Sprague-Dawley/Wistar rat assessed as decrease in carrageenan-induced hyperalgesia at 10 mg/kg, po administered 4 hrs after carrageenan-challenge measured after 60 mins (reference value: 33.9 +/- 3.7 g); format: functional
[19] = test system: Rattus norvegicus; assay: Antiinflammatory activity in Sprague-Dawley/Wistar rat assessed as decrease in carrageenan-induced paw edema at 10 mg/kg, po administered 3 hrs 30 mins after carrageenan-challenge measured after 60 mins (reference value: 2.48 +/- 0.06 mL); format: functional
[20] = test system: Rattus norvegicus; assay: Antiinflammatory activity in Sprague-Dawley/Wistar rat assessed as decrease in carrageenan-induced hyperalgesia at 10 mg/kg, po administered 4 hrs after carrageenan-challenge measured after 30 mins (reference value: 34.8 +/- 3.0 g); format: functional
[21] = test system: Rattus norvegicus; assay: Antiinflammatory activity in Sprague-Dawley/Wistar rat assessed as decrease in carrageenan-induced hyperalgesia at 3 mg/kg, po administered 4 hrs after carrageenan-challenge measured after 60 mins (reference value: 33.9 +/- 3.7 g); format: functional
[22] = test system: Rattus norvegicus; assay: Antiinflammatory activity in Sprague-Dawley/Wistar rat assessed as decrease in carrageenan-induced paw edema at 3 mg/kg, po administered 3 hrs 30 mins after carrageenan-challenge measured after 60 mins (reference value: 2.48 +/- 0.06 mL); format: functional
[23] = test system: Rattus norvegicus; assay: Antiinflammatory activity in Sprague-Dawley/Wistar rat assessed as decrease in carrageenan-induced hyperalgesia at 3 mg/kg, po administered 4 hrs after carrageenan-challenge measured after 30 mins (reference value: 34.8 +/- 3.0 g); format: functional
[24] = test system: Rattus norvegicus; assay: Antiinflammatory activity in Sprague-Dawley/Wistar rat assessed as decrease in carrageenan-induced hyperalgesia at 3 mg/kg, po administered 4 hrs after carrageenan-challenge measured after 120 mins (reference value: 31.4 +/- 3.7 g); format: functional
[25] = test system: Rattus norvegicus; assay: Antiinflammatory activity in Sprague-Dawley/Wistar rat assessed as decrease in carrageenan-induced hyperalgesia at 10 mg/kg, po administered 4 hrs after carrageenan-challenge measured after 120 mins (reference value: 31.4 +/- 3.7 g); format: functional

Sequence of Prostaglandin G/H synthase 1 (Homo sapiens, UniProt P23219) (P23219 whole entry): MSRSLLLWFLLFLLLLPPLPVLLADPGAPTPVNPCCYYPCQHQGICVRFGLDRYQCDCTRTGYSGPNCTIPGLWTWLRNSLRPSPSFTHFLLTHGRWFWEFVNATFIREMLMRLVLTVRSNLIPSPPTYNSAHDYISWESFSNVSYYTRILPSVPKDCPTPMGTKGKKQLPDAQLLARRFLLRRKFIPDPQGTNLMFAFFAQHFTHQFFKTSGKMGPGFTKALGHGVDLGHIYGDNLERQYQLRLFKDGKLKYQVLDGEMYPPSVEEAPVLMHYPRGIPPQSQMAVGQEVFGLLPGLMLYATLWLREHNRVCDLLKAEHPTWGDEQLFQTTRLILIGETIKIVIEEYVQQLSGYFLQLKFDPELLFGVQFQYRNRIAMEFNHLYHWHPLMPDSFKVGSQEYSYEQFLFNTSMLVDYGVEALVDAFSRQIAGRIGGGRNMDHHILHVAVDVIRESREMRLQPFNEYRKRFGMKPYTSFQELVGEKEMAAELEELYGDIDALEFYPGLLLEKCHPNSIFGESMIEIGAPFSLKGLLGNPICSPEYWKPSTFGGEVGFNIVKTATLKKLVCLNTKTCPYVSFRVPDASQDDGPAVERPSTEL

Cc1c(CCOCCO)cc(-c2ccc(S(C)(=O)=O)cc2)n1-c1ccc(F)cc1
Activity [1]: 47.6 g | IC50 [2]: 20 µM | IC80 [2]: 37.1 µM | inhibition [2]: Dose-dependent effect | Activity [3]: 2.01 mL | Activity [4]: 38.3 g | Activity [5]: 46.8 g | Activity [6]: 1.95 mL | Emax [7]: inactive | IC50 [8]: 33 µM | inhibition [9]: Dose-dependent effect | Activity [10]: 51.2 g | minimal effective dose [11]: 40 mg/kg | Activity [12]: 49.7 g | Activity [13]: 58.3 g | Activity [14]: 38.7 g | IC80 [15]: 2.31 µM | inhibition [15]: Dose-dependent effect | Activity [16]: 57.2 g | IC50 [17]: > 10 µM

Cc1ccc(-c2cc(C(F)(F)F)nn2-c2ccc(S(N)(=O)=O)cc2)cc1 [CELECOXIB]
Activity [18]: 48.3 g | Activity [19]: 1.45 mL | Activity [20]: 52.9 g | Activity [21]: 41.6 g | minimal effective dose [11]: 3 mg/kg | Activity [22]: 2.35 mL | Activity [23]: 44.3 g | Activity [24]: 40.7 g | Activity [25]: 39.8 g
